In ChEMBL document CHEMBL4184255, “Formoxanthone C, isolated from Cratoxylum formosum ssp. pruniflorum, reverses anticancer drug resistance by inducing both apoptosis and autophagy in human A549 lung cancer cells” (Bioorg Med Chem Lett, 2018):
Values after ≈ are worked out from the molar mass of the structure shown. Active and inactive are the calls of the source. The calls are words filed in the database; no cut-off is given here.

How the values were obtained:
[1] = organism: Homo sapiens; test: Induction of cell death in multidrug resistant human A549RT-eto cells incubated for 72 hrs by MTT assay; type: functional
Procedure, shortened: (§1)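 Parental A549 and etoposide-resistant A549RT-eto cells exposed 72 h to two-fold serial dilutions, 25 to 1.56 µg/ml; viability by MTT; IC50 derived from dose-response; mean of triplicates with standard deviation.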

[2] = Cytotoxicity in multidrug resistant human A549RT-eto cells incubated for 72 hrs by MTT assay; type: functional, cell-based; procedure, shortened: as §1
[3] = system: A549; test: Cytotoxicity in human A549 cells incubated for 72 hrs by MTT assay; type: functional, cell-based; conditions: A549, 72 h; procedure, shortened: as §1
[4] = organism: Homo sapiens; test: Cytotoxicity in multidrug resistant human A549RT-eto cells assessed as reduction in cell survival at; type: functional, cell-based
[5] = organism: Homo sapiens; test: Cytotoxicity in multidrug resistant human A549RT-eto cells assessed as reduction in cell survival at 20 ug/ml incubated for 12 hrs by MTT assay; type: functional, cell-based
Procedure, shortened: (§2)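 A549RT-eto cells held at fixed 20 µg/ml and sampled at several exposure times (0, 6, 12, 24 h); survival scored.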

[6] = organism: Homo sapiens; test: Cytotoxicity in multidrug resistant human A549RT-eto cells assessed as reduction in cell survival at 20 ug/ml incubated for 24 hrs by MTT assay; type: functional, cell-based; procedure, shortened: as §2
[7] = organism: Homo sapiens; test: Induction of apoptosis in multidrug resistant human A549RT-eto cells assessed as reduction in pro-caspse-8 protein expression at 10 to 20 ug/ml incubated for 12 hrs by Western blot method; type: functional
Procedure, shortened: (§3)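 A549RT-eto cells treated at 10 and 20 µg/ml, lysed at 12 h; lysates resolved on 12% SDS-PAGE; immunoblot for pro-caspase 8 and PARP cleavage.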

[8] = organism: Homo sapiens; test: Induction of apoptosis in multidrug resistant human A549RT-eto cells assessed as increase in PARP cleavage at 10 to 20 ug/ml incubated for 12 hrs by Western blot method; type: functional; procedure, shortened: as §3
[9] = organism: Homo sapiens; test: Induction of apoptosis in multidrug resistant human A549RT-eto cells assessed as reduction in pro-caspse-9 protein expression at 10 to 20 ug/ml incubated for 12 hrs by Western blot method; type: functional
[10] = organism: Homo sapiens; test: Induction of autophagy in multidrug resistant human A549RT-eto cells assessed as increase in GFP-LC3-II puncta at 7.5 to 20 ug/ml incubated for 24 hrs by fluorescence microscopy; type: functional
[11] = organism: Homo sapiens; test: Induction of autophagy in multidrug resistant human A549RT-eto cells assessed as increase in beclin-1 protein level at 20 ug/ml incubated for 24 hrs by immunoblot; type: functional
[12] = organism: Homo sapiens; test: Induction of autophagy in multidrug resistant human A549RT-eto cells assessed as increase in LC3-I to LC3-II conversion at 20 ug/ml incubated for 24 hrs by immunoblot; type: functional
[13] = organism: Homo sapiens; test: Induction of autophagy in multidrug resistant human A549RT-eto cells assessed as increase in LC3-I to LC3-II conversion at 20 ug/ml incubated for 24 hrs in presence of beclin-1 siRNA by immunoblot; type: functional
Procedure, shortened: (§4)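 A549RT-eto cells transfected with control or beclin-1 siRNA (100 nM), then given 0 or 20 µg/ml for 24 h; viability by light microscopy and MTT as percent relative viability, mean of three experiments; lysates on 12% SDS-PAGE immunoblotted for PARP cleavage, beclin-1 and LC3.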

[14] = organism: Homo sapiens; test: Induction of cell death in multidrug resistant human A549RT-eto cells at 20 ug/ml incubated for 24 hrs in presence of beclin-1 siRNA by MTT assay; type: functional; procedure, shortened: as §4
[15] = organism: Homo sapiens; test: Induction of apoptosis in multidrug resistant human A549RT-eto cells assessed as increase in PARP cleavage at 20 ug/ml incubated for 24 hrs in presence of beclin-1 siRNA by Western blot method; type: functional; procedure, shortened: as §4
[16] = organism: Homo sapiens; test: Induction of cell death in multidrug resistant human A549RT-eto cells at 20 ug/ml incubated for 24 hrs in presence of beclin-1 siRNA by light microscopy; type: functional; procedure, shortened: as §4
[17] = Induction of cell death in multidrug resistant human A549RT-eto cells assessed as cell survival at 20 ug/ml incubated for 24 hrs in presence of pan-caspase inhibitor Z-VAD by MTT assay (reference value: 30%); type: functional; conditions: read-out: Survival
Procedure, shortened: (§5)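 Etoposide-resistant A549RT-eto cells exposed for 24 h to XanX 20 µg/ml, pan-caspase inhibitor Z-VAD 20 µM, or both combined. Morphology inspected by light microscope. Viability read by MTT assay as percentage relative to control. Values are the mean of at least three experiments.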

[18] = Induction of cell death in multidrug resistant human A549RT-eto cells assessed as cell survival at 20 ug/ml incubated for 24 hrs in presence of pan-caspase inhibitor Z-VAD by light microscopy (reference value: 30%); type: functional; conditions: read-out: Survival; procedure, shortened: as §5
[19] = Induction of cell death in multidrug resistant human A549RT-eto cells assessed as cell survival at 20 ug/ml incubated for 24 hrs in absence of pan-caspase inhibitor Z-VAD by MTT assay; type: functional; conditions: read-out: Survival; procedure, shortened: as §5
[20] = Induction of cell death in multidrug resistant human A549RT-eto cells assessed as cell survival at 20 ug/ml incubated for 24 hrs in absence of pan-caspase inhibitor Z-VAD by light microscopy; type: functional; conditions: read-out: Survival; procedure, shortened: as §5
[21] = organism: Homo sapiens; test: Induction of apoptosis in multidrug resistant human A549RT-eto cells assessed as increase in PARP cleavage at 20 ug/ml incubated for 24 hrs in presence of pan-caspase inhibitor Z-VAD by Western blot method; type: functional
Procedure, shortened: (§6)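 A549RT-eto cells given 20 µg/ml alone, Z-VAD (20 µM) alone, or both for 24 h; MTT viability, mean of at least three experiments; lysates on 12% SDS-PAGE immunoblotted for cleaved PARP, beclin-1, LC3B and Atg5.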

[22] = organism: Homo sapiens; test: Induction of autophagy in multidrug resistant human A549RT-eto cells assessed as increase in LC3-I to LC3-II conversion at 20 ug/ml incubated for 24 hrs in presence of pan-caspase inhibitor Z-VAD by immunoblot; type: functional; procedure, shortened: as §6
[23] = organism: Homo sapiens; test: Induction of autophagy in multidrug resistant human A549RT-eto cells assessed as increase in beclin-1 protein level at 20 ug/ml incubated for 24 hrs in presence of pan-caspase inhibitor Z-VAD by immunoblot; type: functional; procedure, shortened: as §6
[24] = organism: Homo sapiens; test: Reduction in HDAC4 protein expression in multidrug resistant human A549RT-eto cells at 20 ug/ml incubated for 24 hrs by immunoblot; type: functional
Procedure, shortened: (§7)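 A549 and A549RT-eto cells treated with 20 µg/ml for 24 h; lysates resolved on 8% SDS-PAGE; immunoblot for HDAC4, P-gp and PARP cleavage.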

[25] = organism: Homo sapiens; test: Reduction in P-gp protein expression in multidrug resistant human A549RT-eto cells at 20 ug/ml incubated for 24 hrs by immunoblot; type: functional; procedure, shortened: as §7
[26] = Induction of cell death in multidrug resistant human A549RT-eto cells at 20 ug/ml incubated for 24 hrs by MTT assay; type: functional
[27] = Induction of cell death in multidrug resistant human A549RT-eto cells at 20 ug/ml incubated for 24 hrs in presence of HDAC4 siRNA by MTT assay; type: functional
Procedure, shortened: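 A549RT-eto cells transfected with control or HDAC4 siRNA (100 nM), then exposed to XanX 20 µg/ml for 24 h. Morphology checked by light microscope. Viability by MTT assay as percentage relative viability, mean of three experiments.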

[28] = organism: Homo sapiens; test: Induction of apoptosis in multidrug resistant human A549RT-eto cells assessed as increase in PARP cleavage at 20 ug/ml incubated for 24 hrs in presence of HDAC4 siRNA by Western blot method; type: functional
[29] = organism: Homo sapiens; test: Induction of autophagy in multidrug resistant human A549RT-eto cells assessed as increase in LC3-I to LC3-II conversion at 20 ug/ml incubated for 24 hrs in presence of HDAC4 siRNA by immunoblot; type: functional
Procedure, shortened: (§8)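 A549RT-eto cells transfected with control or HDAC4 siRNA (100 nM), then 20 µg/ml for 24 h; MTT viability, mean of three experiments; lysates on 12% SDS-PAGE immunoblotted for HDAC4, beclin-1 and LC3-I cleavage.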

[30] = organism: Homo sapiens; test: Induction of autophagy in multidrug resistant human A549RT-eto cells assessed as increase in beclin-1 protein level at 20 ug/ml incubated for 24 hrs in presence of HDAC4 siRNA by immunoblot; type: functional; procedure, shortened: as §8
[31] = organism: Homo sapiens; test: Induction of cell death in multidrug resistant human A549RT-eto cells incubated for 72 hrs by light microscopy; type: functional
Procedure, shortened: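 A549RT-eto cells given 0, 1.56, 3.13, 6.25, 12.5 or 25 µg/ml for 72 h; morphology and viability judged under light microscope.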

[32] = organism: Homo sapiens; test: Induction of autophagy in multidrug resistant human A549RT-eto cells assessed as increase in vacuoles formation at 7.5 to 20 ug/ml by light microscopy
[33] = organism: Homo sapiens; test: Induction of autophagy in multidrug resistant human A549RT-eto cells assessed as reduction in mTOR phosphorylation at 7.5 to 20 ug/ml incubated for 12 hrs by immunoblot
[34] = organism: Homo sapiens; test: Induction of autophagy in multidrug resistant human A549RT-eto cells assessed as increase in beclin-1 protein level at 7.5 to 20 ug/ml incubated for 12 hrs by immunoblot
[35] = organism: Homo sapiens; test: Induction of autophagy in multidrug resistant human A549RT-eto cells assessed as increase in LC3-I to LC3-II conversion at 7.5 to 20 ug/ml incubated for 12 hrs by immunoblot

CC(C)=CCc1c2c(c3oc4c(O)c(O)ccc4c(=O)c3c1O)C(C)(C)C(C)O2 (stereo not given)
Activity [1]: Dose-dependent effect
IC50 [2]: 4.65 µg/mL (≈ 11.7 µM)
IC50 [3]: 2.56 µg/mL (≈ 6.46 µM)
Activity [4]: inactive
Activity [5]: inactive
Activity [6]: Active
Activity [7]: Active
Activity [8]: Active
Activity [9]: Active
Activity [10]: Active
Activity [11]: Active
Activity [12]: Active
Activity [13]: inactive
Activity [14]: inactive
Activity [15]: Active
Activity [16]: inactive
viability at 20 µg/mL [17]: 85%
viability at 20 µg/mL [18]: 85%
viability at 20 µg/mL [19]: 30%
viability at 20 µg/mL [20]: 30%
Activity [21]: inactive
Activity [22]: Active
Activity [23]: Active
Activity [24]: Active
Activity [25]: Active
Activity [26]: 60%
Activity [27]: 80%
Activity [28]: Active
Activity [29]: Active
Activity [30]: Active
Activity [31]: Dose-dependent effect
Activity [32]: Active
Activity [33]: Active
Activity [34]: Active
Activity [35]: Active
